High-throughput results from PubChem.
Hits are enriched below; roughly 1.3% of the tested compounds scored in any of these assays.
Rad51 HR inh: human RAD51 strand exchange inhibitors, primary screen, biochemical, fluorescence | AID 1385, 2008 | inhibition, % at 10 µM | hRad51 DNA strand exchange, fluorescence dequenching | DNA repair protein RAD51 homolog 1 (Homo sapiens), Q06609 | 0.085% of 200,000 active;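 active = inhibition above 40% at the single screening dose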
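System: human Rad51 nucleoprotein filaments preassembled on unlabelled ssDNA. Reagent: labelled 47-mer dsDNA for strand exchange. Schedule: 30-min compound preincubation and 15-min exchange, both room temperature. Measured by: FRET fluorescence dequenching, excitation 485 nm, emission 520 nm. Read-out: Fluorescence-based percent inhibition, control- and blank-normalised. Benchmarks: plate controls and plate blanks.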
PKD1 inh: inhibitors of human PKD1 kinase, biochemical, fluorescence polarization; AID 797, 2007; 0.056% of 200,000 active; inhibition, % (concentration not given with the values); PKD1 kinase fluorescence polarization assay; in the data active = inhibition above about 50%
PERK inhibitor: block of dimerizer-induced PERK translation repression, primary screen, PERK inhibitor project, CHO PERK-DD cells, SEAP luminescence, HTS. Eukaryotic translation initiation factor 2-alpha kinase 3 (Homo sapiens), Q9NZJ5. CHO PERK-DD fusion, SEAP luminescence translation reporter. inhibition, % at 5.6 µM. 0.17% of 220,000 active. AID 1416, 2008;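 active = inhibition above the mean inhibition of all tested compounds plus 3 SD, set separately per screening campaign, cut at about 2.9% in these data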;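 note: PERK kinase domain activated by AP20187 dimerizer at 100 nM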
MDM2 E3 inh: MDM2-luciferase reporter signal enhancers, primary screen, MDM2 E3 ligase inhibitor project, cell-based, luminescence, 1536-well; E3 ubiquitin-protein ligase Mdm2 (Homo sapiens), Q00987; 0.11% of 210,000 active; signal enhancement, % at 5 µM; AID 1230, 2008; cell-based MDM2 ubiquitination luciferase reporter, 2 h; 0 = plate control, 100 = twice control, blank-subtracted;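 active = signal enhancement of 30% or more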;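 note: luminescence tracks abundance of the self-degrading MDM2-luciferase fusion protein; higher signal means inhibition of MDM2 E3 ligase activity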
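test system = mammalian cells stably expressing self-ubiquitinating, self-degrading MDM2 E3–luciferase fusion | quantity = 2000 cells/well | incubation = cell settling 4 h, compound treatment 2 h, both 37 °C | signal = luminescence with SteadyLite reagent, 15 min at room temperature | evaluation = % enhancement relative to plate controls after blank subtraction | benchmarks = plate controls and plate blanks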
Hck-Nef inh: inhibitors of Nef-activated human Hck kinase, primary screen, biochemical, Z-Lyte FRET, 384-well, Hck-YEEI; inhibition, % at 20 µM; 0.68% of 220,000 active; Recombinant Hck-YEEI plus Nef, Z-Lyte FRET kinase assay;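 active = Hck-Nef kinase inhibition above about 50%, limit read from the data; inactive = inhibition below that limit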
Target sequence (P08631 whole entry, looked up): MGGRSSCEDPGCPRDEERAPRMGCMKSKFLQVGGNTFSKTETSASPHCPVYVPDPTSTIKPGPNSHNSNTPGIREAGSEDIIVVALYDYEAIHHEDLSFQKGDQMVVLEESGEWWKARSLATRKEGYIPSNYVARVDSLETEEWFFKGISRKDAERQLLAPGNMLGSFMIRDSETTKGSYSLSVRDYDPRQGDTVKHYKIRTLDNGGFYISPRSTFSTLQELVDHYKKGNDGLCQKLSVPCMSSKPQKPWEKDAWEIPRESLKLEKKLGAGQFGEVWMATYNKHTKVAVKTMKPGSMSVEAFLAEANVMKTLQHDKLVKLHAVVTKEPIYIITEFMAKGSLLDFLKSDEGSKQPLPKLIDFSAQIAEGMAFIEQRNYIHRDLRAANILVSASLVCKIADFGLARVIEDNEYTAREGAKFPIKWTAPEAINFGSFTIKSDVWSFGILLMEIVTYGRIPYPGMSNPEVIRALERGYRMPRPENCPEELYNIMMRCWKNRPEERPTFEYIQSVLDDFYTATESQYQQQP
H9c2 TAG inh: inhibitors of triacylglycerol accumulation, primary screen, cell-based, uHTS, fluorescence, H9c2; H9c2 cells, Nile Red lipid (TAG) fluorescence; cells loaded with 200 µM oleic acid; inhibition, % at 12.5 µM; 0.66% of 230,000 active; AID 651582, 2012;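 active = pattern-corrected inhibition of lipid staining of at least 50% with the nuclear-stain viability signal not falling by more than 50%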
H9c2 TAG conf: triacylglycerol accumulation inhibitors, retest, confirmation, cell-based, single concentration, Nile Red fluorescence, H9c2 | inhibition, % at 12.5 µM | shares compounds with H9c2 TAG inh | H9c2 lipid accumulation; cells loaded with 200 µM oleic acid | 71% of 990 active | AID 651629, 2012;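 active = mean inhibition across replicates of 40% or more; inactive = mean inhibition below 40%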
A number is an active result; . = inactive; / = no result given.

SMILES	Rad51 HR inh	PKD1 inh	PERK inhibitor	MDM2 E3 inh	Hck-Nef inh	H9c2 TAG inh	H9c2 TAG conf
O=C(Nc1ccc(S(=O)(=O)Nc2ncccn2)cc1)c1ccccc1NS(=O)(=O)c1ccc(Cl)cc1	.	/	.	/	.	.	/
COc1cc(/C=C2\SC(=S)N(C(C(=O)O)c3ccccc3)C2=O)ccc1O (stereo unspecified)	/	/	.	.	.	.	/
COc1cc2c(cc1[N+](=O)[O-])-c1ccc([N+](=O)[O-])cc1C2=NNC(N)=S	/	/	/	/	/	52.4	41.9
O=C(Nc1cccc(-c2csc(Nc3cccc(C(F)(F)F)c3)n2)c1)c1cc([N+](=O)[O-])cc(C(F)(F)F)c1	.	/	/	.	.	58.1	56.0
CC(=O)Nc1ccc(CNc2nc3cc(-c4ccc(F)cc4)sc3c(=O)n2C)cc1	/	/	/	/	/	.	/
O=C(N/N=C/c1ccc(Cl)cc1)c1cc(-c2cccnc2)nc2ccccc12	.	.	.	.	.	.	/
Cc1nn(-c2ccccc2)c2c1CC(=O)Nc1ccccc1-2	/	/	/	/	/	74	87
CCOC(=O)C1CCCCN1C(=O)c1cc2ccc(OC)cc2c2cc(OC)c(OC)cc12 (stereo unspecified)	/	/	/	/	/	54	.
C=CCN1C(=O)/C(=C2/Sc3ccccc3N2C)SC1=Nc1ccccc1C	.	.	.	.	.	61	.
Cc1cc2oc(=O)c3c(c2cc1OC(=O)c1ccco1)CCCC3	.	.	.	.	.	/	/
Cc1ccccc1S(=O)(=O)c1c(C)cc(-c2ccccc2)[nH]c1=O	.	.	.	.	.	.	/
COc1cc(C2=NOC(C(=O)NCc3cccs3)C2)cc(OC)c1OC (stereo unspecified)	.	.	.	.	.	52.2	62.6
COc1ccc(C(=O)Nc2ccc(C(=O)Nc3cccc(C)c3)cc2)cc1	/	/	/	/	/	56.4	.
CC1(C(=O)NCc2ccccc2)Cc2c(-c3cccc(C(N)=O)c3)ccnc2O1 (stereo unspecified)	/	/	/	/	/	55	60
Cc1cccc(OS(=O)(=O)NC(=O)OCC2CCCN3CCCCC23)c1 (stereo unspecified)	.	.	.	.	.	.	/
COc1ccc(-c2noc(CSc3nc(N)cc(=O)[nH]3)n2)cc1	.	/	.	/	.	.	/
Cc1ccc(NC(=O)c2nc[nH]c2C(=O)NCCCCCCNC(=O)c2[nH]cnc2C(=O)Nc2ccc(C)cc2)cc1	/	/	/	/	/	109	95
CCO[C@H]1OC(C(=O)NCc2nc3ccccc3[nH]2)=C[C@@H](c2ccc3c(c2)OCO3)[C@@H]1CCCO	.	/	/	/	/	.	/
COc1ccc(NC(=O)O[C@@H](C)[C@@H]2CN3CCc4c([nH]c5ccc(-c6ccc(OC)cc6)cc45)[C@@H]3C[C@@H]2N(C)C(=O)Nc2ccc(OC)cc2)cc1	/	/	/	/	/	72.0	72.4
O=C(Nc1ccc(-c2csc(Nc3ccccc3)n2)cc1)c1cccc(C(F)(F)F)c1	.	/	/	.	.	75.1	83.0
Cc1ccc(/C=N/NC(=O)c2cc(-c3cccnc3)nc3ccccc23)cc1	.	.	.	.	.	57	49
CC(C)C[C@H]1CNC(=S)N1CC1CCCN1C[C@H](CC(C)C)N1C[C@H](CC(C)C)N(CC2CCCCCC2)C1=S (stereo partly specified)	/	/	/	/	/	62	55
Cc1noc(C)c1CSc1nc2[nH]ncc2c(=O)n1-c1ccccc1	.	.	.	.	.	64	91
Cc1cccn2c(=O)c3cc(C(=O)NCC4CCCO4)c(=N)n(CCN4CCOCC4)c3nc12 (stereo unspecified)	/	.	.	.	.	.	/
COC(=O)[C@@]1(Cc2ccccc2)[C@H]2C(=O)N(Cc3ccccc3)C(=O)[C@H]2[C@H]2CN=C(SC)N21	/	/	/	/	/	.	/
SMILES	Rad51 HR inh	PKD1 inh	PERK inhibitor	MDM2 E3 inh	Hck-Nef inh	H9c2 TAG inh	H9c2 TAG conf
CCOc1ccccc1OCCOc1ccccc1CC	/	.	.	.	.	.	/
COc1cc2c(cc1OC)C(C)N(C(=O)c1cc3c(C)cc(C)cc3[nH]1)CC2 (stereo unspecified)	/	/	/	/	/	54	59
COc1ccc(N=C2C(=Nc3ccc(OC)cc3)N(c3ccc(OC)cc3)C(=S)N2C(=O)c2ccc(OC)cc2)cc1	.	.	.	.	.	54.2	99.1
O=C(N/N=C/c1ccc([N+](=O)[O-])o1)c1cc(-c2ccncc2)nc2ccccc12	.	.	.	.	.	/	/
O=[N+]([O-])c1ccc(Nc2nc(N3CCOCC3)nc(N3CCOCC3)n2)cc1	/	/	/	/	/	53	61
CN(CC(=O)Nc1ccc(N2CCOCC2)cc1)C(=O)CCNC(=O)c1ccc(Br)cc1	/	/	/	/	/	.	/
COCCN1C(=O)c2ccccc2C(C(=O)Nc2ccc3c(c2)OCCO3)C1c1ccc(F)cc1 (stereo unspecified)	.	.	.	.	.	57.2	.
COC(=O)c1cc(C(=O)N2CCN(c3cccc(Cl)c3)CC2)cc([N+](=O)[O-])c1	.	.	.	.	.	63.5	56.3
COc1ccc(NC(=O)N(C)[C@H]2C[C@H]3c4[nH]c5ccc(-c6ccc(OC)cc6)cc5c4CCN3C(=O)[C@H]2[C@H](C)O)cc1	/	/	/	/	/	.	/
O=C(Nc1ccc(-c2nnn(CC(=O)N3CCN(C(=O)c4ccco4)CC3)n2)cc1)c1ccccc1F	.	.	.	.	.	/	/
O=C(O)c1cccc(-c2csc(C(O)c3cccc(Cl)c3)n2)c1 (stereo unspecified)	/	/	/	/	/	.	/
CC1(C(=O)NCc2ccco2)Cc2c(-c3cccc(C(F)(F)F)c3)ccnc2O1 (stereo unspecified)	/	/	/	/	/	54	46
COc1ccc2nc(Cl)c(/C=N/Nc3ccccn3)cc2c1	.	.	.	.	.	.	/
Cc1nc2cc(NC(=O)N3CCN(c4ccccn4)CC3)ccc2o1	.	.	.	.	.	/	/
Cc1cc(C)cc(-n2ncc3c2CCCC3NC(=O)CN2CCCCC2=O)c1 (stereo unspecified)	/	/	/	/	/	.	/
Cc1c(P(=S)(c2ccccc2)c2ccccc2)[n+]2ccccc2n1C/C=C/c1ccccc1	/	/	/	/	/	83.4	89.8
Cc1ccc(-n2nc(C(=O)NCc3ccc(C)o3)c3c4ccccc4n(C)c3c2=O)cc1	.	.	.	.	.	53	.
